Laboratory results reported in ChEMBL document CHEMBL4823247, “Natural Isoflavones and Semisynthetic Derivatives as Pancreatic Lipase Inhibitors” (J Nat Prod, 2021).
Active and inactive are the calls of the source. No cut-off for these calls is given here.

Species on record: Sus scrofa
Assay: Binding affinity to pig pancreatic lipase type 2 assessed as binding constant at 37 degC measured after 1 min by Stern-Volmer plot analysis
In short: (§1)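 Intrinsic Trp fluorescence titration of PL, 1.1 μM in 0.1 M phosphate buffer with 0.1 M NaCl, pH 7.4, by successive 1 or 2 μL additions of compound. Run at 27, 32 and 37 °C, each in triplicate. Excitation 285 nm, slits 10 nm. Spectrum recorded 1 min after each addition. Intensity at the emission maximum was used for Stern–Volmer plots.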

| Ka | Structure (SMILES) |
| --- | --- |
| 1.02 10^4L/mol | O=c1c(-c2ccc(O)cc2)coc2cc(O)ccc12 [DAIDZEIN] |
| 3.21 10^4L/mol | O=c1c(-c2cc(Br)c(O)c(Br)c2)coc2c(Br)c(O)ccc12 |

Target: not listed separately
Assay: Competitive inhibition of pig pancreatic lipase type 2 using varying concentrations of p-nitrophenyl butyrate as substrate measured every 1 min for 30 mins by Lineweaver-Burk plot analysis
Set-up: species or system Sus scrofa
In short: (§2)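 A405 was read every 1 min for 30 min. Mode of inhibition was from Lineweaver–Burk plots of 1/v0 vs 1/[S]. Ki and K'i were obtained from replots of slope and y-intercept versus inhibitor concentration.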

| Ki [µM] | Structure (SMILES) |
| --- | --- |
| 300 | O=c1c(-c2ccc(O)cc2)coc2cc(O)ccc12 [DAIDZEIN] |
| 90 | O=c1c(-c2cc(Br)c(O)c(Br)c2)coc2c(Br)c(O)ccc12 |

Species on record: Sus scrofa
Assay: Binding affinity to pig pancreatic lipase type 2 assessed as quenching rate constant at 32 degC measured after 1 min by Stern-Volmer plot analysis
In short: as §1

| Kq | Structure (SMILES) |
| --- | --- |
| 3.11 10^13L/mol.s | O=c1c(-c2ccc(O)cc2)coc2cc(O)ccc12 [DAIDZEIN] |
| 0.6 10^13L/mol.s | O=c1c(-c2cc(Br)c(O)c(Br)c2)coc2c(Br)c(O)ccc12 |

Species on record: Sus scrofa
Assay: Binding affinity to pig pancreatic lipase type 2 assessed as Stern-Volmer quenching constant at 32 degC measured after 1 min by Stern-Volmer plot analysis
In short: as §1

| KSV | Structure (SMILES) |
| --- | --- |
| 4.94 10^4L/mol | O=c1c(-c2ccc(O)cc2)coc2cc(O)ccc12 [DAIDZEIN] |
| 0.96 10^4L/mol | O=c1c(-c2cc(Br)c(O)c(Br)c2)coc2c(Br)c(O)ccc12 |

Species on record: Sus scrofa
Assay: Binding affinity to pig pancreatic lipase type 2 assessed as decrease in fluorescence intensity at 27 degC measured after 1 min by fluorescence spectral analysis
In short: as §1

| Activity | Structure (SMILES) |
| --- | --- |
| Active | O=c1c(-c2ccc(O)cc2)coc2cc(O)ccc12 [DAIDZEIN] |
| Active | O=c1c(-c2cc(Br)c(O)c(Br)c2)coc2c(Br)c(O)ccc12 |

Species on record: Sus scrofa
Assay: Binding affinity to pig pancreatic lipase type 2 assessed as binding constant at 27 degC measured after 1 min by Stern-Volmer plot analysis
In short: as §1

| Ka | Structure (SMILES) |
| --- | --- |
| 5.3 10^4L/mol | O=c1c(-c2ccc(O)cc2)coc2cc(O)ccc12 [DAIDZEIN] |
| 0.32 10^4L/mol | O=c1c(-c2cc(Br)c(O)c(Br)c2)coc2c(Br)c(O)ccc12 |

Species on record: Sus scrofa
Assay: Binding affinity to pig pancreatic lipase type 2 assessed as decrease in fluorescence intensity at 32 degC measured after 1 min by fluorescence spectral analysis
In short: as §1

| Activity | Structure (SMILES) |
| --- | --- |
| Active | O=c1c(-c2ccc(O)cc2)coc2cc(O)ccc12 [DAIDZEIN] |
| Active | O=c1c(-c2cc(Br)c(O)c(Br)c2)coc2c(Br)c(O)ccc12 |

Species on record: Sus scrofa
Assay: Binding affinity to pig pancreatic lipase type 2 assessed as binding constant at 32 degC measured after 1 min by Stern-Volmer plot analysis
In short: as §1

| Ka | Structure (SMILES) |
| --- | --- |
| 1.2 10^4L/mol | O=c1c(-c2ccc(O)cc2)coc2cc(O)ccc12 [DAIDZEIN] |
| 1.99 10^4L/mol | O=c1c(-c2cc(Br)c(O)c(Br)c2)coc2c(Br)c(O)ccc12 |

Species on record: Sus scrofa
Assay: Binding affinity to pig pancreatic lipase type 2 assessed as Stern-Volmer quenching constant at 27 degC measured after 1 min by Stern-Volmer plot analysis
In short: as §1

| KSV | Structure (SMILES) |
| --- | --- |
| 8.95 10^4L/mol | O=c1c(-c2ccc(O)cc2)coc2cc(O)ccc12 [DAIDZEIN] |
| 0.58 10^4L/mol | O=c1c(-c2cc(Br)c(O)c(Br)c2)coc2c(Br)c(O)ccc12 |

Species on record: Sus scrofa
Assay: Binding affinity to pig pancreatic lipase type 2 assessed as decrease in fluorescence intensity at 37 degC measured after 1 min by fluorescence spectral analysis
In short: as §1

| Activity | Structure (SMILES) |
| --- | --- |
| Active | O=c1c(-c2ccc(O)cc2)coc2cc(O)ccc12 [DAIDZEIN] |
| Active | O=c1c(-c2cc(Br)c(O)c(Br)c2)coc2c(Br)c(O)ccc12 |

Species on record: Sus scrofa
Assay: Binding affinity to pig pancreatic lipase type 2 assessed as bathochromic shift of maximum fluorescence intensity at 32 degC measured after 1 min by fluorescence spectral analysis
In short: as §1

| Activity | Structure (SMILES) |
| --- | --- |
| Active | O=c1c(-c2ccc(O)cc2)coc2cc(O)ccc12 [DAIDZEIN] |
| Active | O=c1c(-c2cc(Br)c(O)c(Br)c2)coc2c(Br)c(O)ccc12 |

Species on record: Sus scrofa
Assay: Binding affinity to pig pancreatic lipase type 2 assessed as bathochromic shift of maximum fluorescence intensity at 37 degC measured after 1 min by fluorescence spectral analysis
In short: as §1

| Activity | Structure (SMILES) |
| --- | --- |
| Active | O=c1c(-c2ccc(O)cc2)coc2cc(O)ccc12 [DAIDZEIN] |
| Active | O=c1c(-c2cc(Br)c(O)c(Br)c2)coc2c(Br)c(O)ccc12 |

Species on record: Sus scrofa
Assay: Binding affinity to pig pancreatic lipase type 2 assessed as bathochromic shift of maximum fluorescence intensity at 27 degC measured after 1 min by fluorescence spectral analysis
In short: as §1

| Activity | Structure (SMILES) |
| --- | --- |
| Active | O=c1c(-c2ccc(O)cc2)coc2cc(O)ccc12 [DAIDZEIN] |
| Active | O=c1c(-c2cc(Br)c(O)c(Br)c2)coc2c(Br)c(O)ccc12 |

Species on record: Sus scrofa
Assay: Binding affinity to pig pancreatic lipase type 2 assessed as Stern-Volmer quenching constant at 37 degC measured after 1 min by Stern-Volmer plot analysis
In short: as §1

| KSV | Structure (SMILES) |
| --- | --- |
| 4.08 10^4L/mol | O=c1c(-c2ccc(O)cc2)coc2cc(O)ccc12 [DAIDZEIN] |
| 1.11 10^4L/mol | O=c1c(-c2cc(Br)c(O)c(Br)c2)coc2c(Br)c(O)ccc12 |

Target: not listed separately
Assay: Non-competitive inhibition of pig pancreatic lipase type 2 using varying concentrations of p-nitrophenyl butyrate as substrate measured every 1 min for 30 mins by Lineweaver-Burk plot analysis
Set-up: species or system Sus scrofa
In short: as §2

| Ki [µM] | Structure (SMILES) |
| --- | --- |
| 630 | O=c1c(-c2ccc(O)cc2)coc2cc(O)ccc12 [DAIDZEIN] |
| 1200 | O=c1c(-c2cc(Br)c(O)c(Br)c2)coc2c(Br)c(O)ccc12 |

Target: not listed separately
Assay: Inhibition of pig pancreatic lipase type 2 using p-nitrophenyl butyrate as substrate preincubated with enzyme for 10 mins followed by susbtrate addition and measured after 30 mins by spectrophotometric analysis
Set-up: species or system Sus scrofa
In short: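 PL (300 U/mL stock, in 50 mM phosphate buffer pH 7.2) was preincubated with compound aliquots (MeOH or MeOH:DMSO 95:5 stocks) for 10 min at 37 °C. p-Nitrophenyl butyrate (3.2 mM stock) was then added and incubated 30 min at 37 °C with shaking, read at 405 nm. Five concentrations per compound, in triplicate. % inhibition was taken from absorbance vs no-compound control, and IC50 by regression.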

| IC50 [µM] | Structure (SMILES) |
| --- | --- |
| 70 | O=c1c(-c2ccc(O)c(O)c2)coc2cc(O)ccc12 |
| 83 | O=c1c(-c2ccc(O)cc2)coc2cc(O)ccc12 [DAIDZEIN] |
| 63 | O=c1c(-c2cc(Br)c(O)c(Br)c2)coc2c(Br)c(O)ccc12 |

Species on record: Sus scrofa
Assay: Binding affinity to pig pancreatic lipase type 2 assessed as quenching rate constant at 37 degC measured after 1 min by Stern-Volmer plot analysis
In short: as §1

| Kq | Structure (SMILES) |
| --- | --- |
| 2.57 10^13L/mol.s | O=c1c(-c2ccc(O)cc2)coc2cc(O)ccc12 [DAIDZEIN] |
| 0.7 10^13L/mol.s | O=c1c(-c2cc(Br)c(O)c(Br)c2)coc2c(Br)c(O)ccc12 |

Species on record: Sus scrofa
Assay: Binding affinity to pig pancreatic lipase type 2 assessed as quenching rate constant at 27 degC measured after 1 min by Stern-Volmer plot analysis
In short: as §1

| Kq | Structure (SMILES) |
| --- | --- |
| 5.62 10^13L/mol.s | O=c1c(-c2ccc(O)cc2)coc2cc(O)ccc12 [DAIDZEIN] |
| 0.36 10^13L/mol.s | O=c1c(-c2cc(Br)c(O)c(Br)c2)coc2c(Br)c(O)ccc12 |
